# Laboratory results from ChEMBL document CHEMBL2331432, “Synthesis and dual biological effects of hydroxycinnamoyl phenylalanyl/prolyl hydroxamic acid derivatives as tyrosinase inhibitor and antioxidant” (Bioorg Med Chem Lett, 2013).
# Activity calls are given as the source filed them. The calls are words filed in the database; no cut-off is given here.
# Legend:
# [1] = (§1) Inhibition of TPA-stimulated melanogenesis in mouse Mel-Ab cells at 100 uM after 4 days; assay type: functional; conditions: 96 h
# [2] = molecular target: T1, Tyrosinase (Agaricus bisporus) (UniProt O42713); assay: Inhibition of mushroom tyrosinase using L-DOPA substrate at 50 to 100 uM incubated for 10 mins
# T1 sequence (whole entry): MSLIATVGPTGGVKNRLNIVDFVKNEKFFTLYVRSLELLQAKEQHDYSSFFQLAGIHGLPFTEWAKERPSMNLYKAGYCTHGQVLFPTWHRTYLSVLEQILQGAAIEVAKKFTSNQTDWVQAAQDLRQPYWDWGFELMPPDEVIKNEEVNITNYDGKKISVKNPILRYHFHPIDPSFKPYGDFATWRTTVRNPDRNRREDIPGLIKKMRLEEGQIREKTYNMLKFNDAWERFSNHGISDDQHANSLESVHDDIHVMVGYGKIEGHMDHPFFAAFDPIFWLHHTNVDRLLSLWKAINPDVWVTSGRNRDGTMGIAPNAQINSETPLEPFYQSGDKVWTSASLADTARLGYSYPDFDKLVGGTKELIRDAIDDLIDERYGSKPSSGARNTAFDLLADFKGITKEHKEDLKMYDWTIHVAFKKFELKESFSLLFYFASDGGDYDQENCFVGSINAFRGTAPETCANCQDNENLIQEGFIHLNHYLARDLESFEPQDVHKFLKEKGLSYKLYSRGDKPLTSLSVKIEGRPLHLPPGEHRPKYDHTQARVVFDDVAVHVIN
# Outline: (§2)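 Mushroom tyrosinase (25 µL of 100 µg/mL aqueous solution) added to 0.1 M phosphate buffer pH 6.8, 2.5 mM L-DOPA (stock), water and inhibitor in DMSO. Incubated 25 °C for 10 min, absorbance at 475 nm. %inhibition = (1−A/B)×100 against a DMSO-only reference. Single-point tests at 50 or 100 µM; kojic acid as reference. Triplicate, mean with standard error.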
# [3] = Antioxidant activity assessed as inhibition of lipid peroxidation after 48 hrs by ferric thiocyanate assay; assay type: functional
# Outline: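 Lipid peroxidation run in an emulsified system with antioxidant at 90 µM final, 50 °C in the dark for 48 h. Ferric thiocyanate read-out: absorbance at 500 nm 3 min after colour development. Trolox as positive control. Triplicate, mean with standard error.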
# [4] = test system: Radical scavenging activity; assay: Antioxidant activity assessed as DPPH radical scavenging activity by UV/Visible spectrophotometry; assay type: functional
# Outline: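 DPPH in methanol; antioxidant:DPPH molar ratio 0.25 for caffeic/dihydrocaffeic acids and their conjugates, 0.50 for p-coumaric, ferulic, sinapic acids and their conjugates. 10 min at 25 °C, absorbance at 516 nm. %RSA = (1−A/B)×100, B = methanol in place of sample. Triplicate, mean with standard error.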
# [5] = Toxicity against mouse Mel-Ab cells at 100 uM by CCK-8 assay
# Tyrosinase = molecular target: T2, Tyrosinase (Agaricus bisporus, UniProt O42713); assay: Inhibition of mushroom tyrosinase using L-DOPA substrate incubated for 10 mins
# T2 sequence (O42713 whole entry): T1 sequence (whole entry)
# Mel-Ab = assay: as §1; assay type: functional
# [6] = molecular target: T1, Tyrosinase (Agaricus bisporus); assay: Inhibition of mushroom tyrosinase using L-DOPA substrate at 100 uM incubated for 10 mins; outline: as §2
Structure (SMILES),inhibition [2],inhibition [3],Activity [4],Activity [5],other results
COc1cc(/C=C/C(=O)N2CCCC2C(=O)NO)cc(OC)c1O (centres undefined),inactive,Active,Active,Non-toxic,inhibition at 100 µM [1]: 30%
NC(=O)C(Cc1ccccc1)NC(=O)OCc1cc(=O)c(O)co1 (centres undefined),–,–,–,–,IC50 (Tyrosinase): 4.2 µM
O=C(NO)C1CCCN1C(=O)CCc1ccc(O)c(O)c1 (centres undefined),inactive,inactive,–,–,–
O=C(NO)C1CCCN1C(=O)/C=C/c1ccc(O)cc1 (centres undefined),Active,inactive,inactive,–,–
O=C(O)/C=C/c1ccc(O)cc1,–,inactive,inactive,–,–
O=C(NO)C1CCCN1C(=O)/C=C/c1ccc(O)c(O)c1 (centres undefined),Active,Active,Active,Non-toxic,inhibition at 100 µM [1]: 30%
COc1cc(/C=C/C(=O)NC(Cc2ccccc2)C(=O)NO)ccc1O (centres undefined),inactive,Active,Active,Non-toxic,inhibition (Mel-Ab): inactive
COc1cc(/C=C/C(=O)O)cc(OC)c1O,inactive,–,–,–,–
CC(=O)N1CCCC1C(=O)NO (centres undefined),–,–,–,–,inhibition [6]: 5%
O=C(/C=C/c1ccc(O)c(O)c1)NC(Cc1ccccc1)C(=O)NO (centres undefined),Active,Active,–,Non-toxic,inhibition (Mel-Ab): Active; IC50 (Tyrosinase): 4.9 µM
O=C(O)CCc1ccc(O)c(O)c1,–,inactive,–,–,–
O=C(O)/C=C/c1ccc(O)c(O)c1 [CAFFEIC ACID],–,–,–,Toxic,–
OC[C@H]1O[C@@H](Oc2ccc(O)cc2)[C@H](O)[C@@H](O)[C@@H]1O,–,–,–,–,inhibition (Mel-Ab): Active
O=C(CCc1ccc(O)c(O)c1)NC(Cc1ccccc1)C(=O)NO (centres undefined),inactive,inactive,–,–,–
COc1cc(/C=C/C(=O)NC(Cc2ccccc2)C(=O)NO)cc(OC)c1O (centres undefined),inactive,Active,–,Non-toxic,inhibition at 100 µM [1]: 30%
COc1cc(/C=C/C(=O)N2CCCC2C(=O)NO)ccc1O (centres undefined),inactive,Active,Active,Non-toxic,–
CC(=O)NC(Cc1ccccc1)C(=O)NO (centres undefined),–,–,–,–,inhibition [6]: 6%
O=C(/C=C/c1ccc(O)cc1)NC(Cc1ccccc1)C(=O)NO (centres undefined),Active,inactive,inactive,–,–
COc1cc(/C=C/C(=O)O)ccc1O,inactive,–,Active,–,–
